Experimental data reported in BindingDB's records for doi:10.1016/j.bmcl.2010.04.101 (Indian Institute of Technology, 2010).

What follows are molecules tested against T1, Membrane-bound transcription factor site-1 protease (Homo sapiens, UniProt Q14703) (assay: Inhibition of human recombinant soluble Kexin isozyme 1).
T1 sequence (Q14703 whole entry): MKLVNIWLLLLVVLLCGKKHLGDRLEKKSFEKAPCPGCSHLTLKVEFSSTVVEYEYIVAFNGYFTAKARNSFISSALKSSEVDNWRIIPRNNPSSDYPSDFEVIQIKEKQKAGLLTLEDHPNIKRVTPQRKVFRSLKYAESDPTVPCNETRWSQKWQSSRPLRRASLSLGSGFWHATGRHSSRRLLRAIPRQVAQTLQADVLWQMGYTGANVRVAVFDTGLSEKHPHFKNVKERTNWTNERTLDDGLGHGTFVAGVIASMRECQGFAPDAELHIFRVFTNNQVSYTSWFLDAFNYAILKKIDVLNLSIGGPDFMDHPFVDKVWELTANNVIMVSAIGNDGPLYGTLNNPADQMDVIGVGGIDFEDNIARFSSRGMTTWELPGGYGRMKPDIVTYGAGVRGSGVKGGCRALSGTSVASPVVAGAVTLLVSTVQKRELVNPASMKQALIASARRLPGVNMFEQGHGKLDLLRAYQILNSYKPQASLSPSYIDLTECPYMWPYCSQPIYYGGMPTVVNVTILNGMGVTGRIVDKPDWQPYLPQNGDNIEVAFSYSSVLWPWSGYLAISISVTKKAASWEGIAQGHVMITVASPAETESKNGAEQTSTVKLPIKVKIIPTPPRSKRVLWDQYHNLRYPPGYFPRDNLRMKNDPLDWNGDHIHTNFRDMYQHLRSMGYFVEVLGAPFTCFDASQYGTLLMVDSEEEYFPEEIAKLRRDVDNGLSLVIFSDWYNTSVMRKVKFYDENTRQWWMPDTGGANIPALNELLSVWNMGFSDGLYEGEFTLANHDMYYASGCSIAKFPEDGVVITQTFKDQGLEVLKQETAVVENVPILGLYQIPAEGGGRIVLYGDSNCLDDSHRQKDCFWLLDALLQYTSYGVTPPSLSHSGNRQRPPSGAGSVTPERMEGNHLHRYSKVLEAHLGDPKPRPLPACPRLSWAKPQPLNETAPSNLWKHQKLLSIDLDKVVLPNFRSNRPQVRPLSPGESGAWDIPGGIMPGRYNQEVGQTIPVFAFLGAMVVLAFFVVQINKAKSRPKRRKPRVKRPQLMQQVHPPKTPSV
Procedure, shortened: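 Recombinant soluble human SKI-1 (activity normalized to 10 pmol Abz-peptide released per µL per h, 37 °C). Only the E-form was tested, at varying concentrations, with quenched fluorogenic Abz-Q-GPC251–263-Tyx substrate in Tris/Mes/2 mM CaCl2 buffer at 37 °C. RFU (ex 320/em 420 nm) were read from 0–6 h and converted to cleavage rates. Ki came from Dixon plots at 0.1, 0.05 and 0.025 mM substrate.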

Compound	Ki [µM]
CC(C)[C@H](NC(=O)COc1ccccc1/N=N/c1ccccc1OCC(=O)N[C@H](C(=O)OCc1ccccc1)C(C)C)C(=O)OCc1ccccc1	125
O=C(COc1ccccc1/N=N/c1ccccc1OCC(=O)N[C@@H](Cc1ccccc1)C(=O)OCc1ccccc1)N[C@@H](Cc1ccccc1)C(=O)OCc1ccccc1	11.8
CC(C)[C@H](NC(=O)COc1ccccc1/N=N/c1ccccc1OCC(=O)N[C@H](C(=O)O)C(C)C)C(=O)O	75
O=C(COc1ccccc1/N=N/c1ccccc1OCC(=O)N[C@@H](Cc1ccccc1)C(=O)N[C@@H](Cc1ccccc1)C(=O)O)N[C@@H](Cc1ccccc1)C(=O)N[C@@H](Cc1ccccc1)C(=O)O	140

The remaining molecules from weak to strong by Ki, led by results:

Ki [µM]	Compound
265	O=C(O)CNC(=O)COc1ccccc1/N=N/c1ccccc1OCC(=O)NCC(=O)O
225	O=C(COc1ccccc1/N=N/c1ccccc1OCC(=O)N[C@@H](Cc1ccccc1)C(=O)O)N[C@@H](Cc1ccccc1)C(=O)O
